Published values gathered from unrelated publications.
Lines come from different studies, so protocols differ.
Organism: Pseudomonas aeruginosa
Effect on: microbial growth

| Compound | assay | test system | setting | MIC |
| --- | --- | --- | --- | --- |
| Cc1cc(/C=C2\Sc3ccccc3N2CCCN2CCCCC2)c2ccccc2[n+]1C.[I-] | broth dilution | ATCCBAA2108 | drug-resistant strain | 64 µg/mL |
| COC(=O)c1cc(-c2cccc(NC(=O)Nc3cc(OC)ccc3OC)c2)on1 | broth dilution | ATCC27853 |  | > 64 µg/mL |
| CO[C@H]1/C=C/O[C@@]2(C)Oc3c(C)c(O)c4c(O)c(c(/C=N/N5CCN(C)CC5)c(O)c4c3C2=O)NC(=O)/C(C)=C\C=C\[C@H](C)[C@H](O)[C@@H](C)[C@@H](O)[C@@H](C)[C@H](OC(C)=O)[C@@H]1C | broth dilution | ATCCBAA2108 | drug-resistant strain | > 64 µg/mL |
| Nc1nc(-c2ccc(NC(=O)Nc3cccc(-c4c[nH]c(N)n4)c3F)cc2F)c[nH]1 | broth dilution | PAO1 |  | > 200 µM |
| COC(=O)c1cc(-c2cccc(NC(=O)NCc3ccccc3)c2)on1 | broth dilution | ATCC27853 |  | > 64 µg/mL |
| CCCCCCC#Cc1cncc(-c2nnc(SCc3cc([N+](=O)[O-])cc([N+](=O)[O-])c3)n2C)c1 |  |  |  | ≥ 20 µg/mL |
| CCCCCCCCCCCC(=O)OC[C@H]1O[C@@H](n2cc(C)c(=O)[nH]c2=O)C[C@@H]1O | broth dilution |  |  | 8 µg/mL |
| COC(=O)c1cc(-c2cccc(NC(=S)Nc3cc(C(F)(F)F)cc(C(F)(F)F)c3)c2)on1 | broth dilution | ATCC27853 |  | > 64 µg/mL |
| CC1(C)SC2C(NC(=O)C(NC(=O)C3=C(O)CN(c4ccccc4)C3=O)c3ccccc3)C(=O)N2C1C(=O)O (stereo not shown) |  |  |  | 100 µg/mL |
| CN[C@H](CC(C)C)C(=O)N[C@H]1C(=O)N[C@@H](CC(N)=O)C(=O)N[C@H]2C(=O)N[C@H]3C(=O)N[C@H](C(=O)N[C@H](C(=O)O)c4cc(O)cc(O)c4-c4cc3ccc4O)[C@H](O)c3ccc(c(Cl)c3)Oc3cc2cc(c3O[C@@H]2O[C@H](CO)[C@@H](O)[C@H](O)[C@H]2O[C@H]2C[C@](C)(N)[C@H](O)[C@H](C)O2)Oc2ccc(cc2Cl)[C@H]1O | broth dilution | ATCCBAA2108 | drug-resistant strain | > 64 µg/mL |
| C[C@H]1COCCN1c1nc(NCc2cccnc2C(F)(F)F)c2cccnc2n1 | broth dilution | NCTC13437 |  | 64 µg/mL |
| Oc1cc(Cl)ccc1Oc1ccc(Cl)cc1Cl |  |  |  | > 25 µg/mL |
| COC(=O)c1cc(-c2cccc(NC(=O)Nc3ccccc3F)c2)on1 | broth dilution | ATCC27853 |  | > 64 µg/mL |
| Cc1cc(/C=C2\Sc3ccccc3N2CCCN2CCC(C)CC2)c2ccccc2[n+]1C.[I-] | broth dilution | ATCCBAA2108 | drug-resistant strain | 64 µg/mL |
| COC(=O)c1cc(-c2cccc(NC(=O)Nc3ccc(F)cc3F)c2)on1 | broth dilution | ATCC27853 |  | > 64 µg/mL |
| CC1(C)S[C@@H]2[C@H](NC(=O)[C@H](N)c3ccccc3)C(=O)N2[C@H]1C(=O)O | broth dilution | ATCCBAA2108 | drug-resistant strain | > 64 µg/mL |
